Screening results (PubChem BioAssay)
Shown are actives, neighbours in structure and some others; about 12% of the full set was active somewhere.
Diaph act CS = activates diaphorase or chemically reduces, flagging diaphorase assay artifacts. Diaphorase/resazurin coupled assay, resorufin fluorescence, 16 min; hits give high values; 1 = vehicle wells, 0 = NADH-free wells. AID 1229. 190,000 compounds, 0.005% hits. activation factor at 20 µM;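 active = diaphorase activity raised at least twofold by the compound at 20 µM; inactive = activation factor below 2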
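Assay system: Purified diaphorase enzyme from Clostridium kluyveri | Amount: Enzyme 0.07 U/mL final | Dosing: Compound 20 µM once, DMSO 1% | Timing: 16 min reaction at room temperature | Detection: Fluorescence, excitation 544 nm and emission 590 nm | Evaluation: Higher resorufin formation from activation or reduction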
Lmaj promast = inhibitors of Leishmania major promastigote growth. 200,000 compounds, 9% hits. AID 1063. Leishmania major promastigotes, resazurin fluorescence viability. inhibition, % at 10 µM; in the data active = inhibition above about 50%;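 note: promastigotes grown with compound for 44 hours at 28 °C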
KCC2 mod = modulates chloride dependent transport by human KCC2; Q9H2X9; KCC2 cells, thallium flux FluoZin-2 fluorescence; B-score of Tl+ flux slope (higher = more flux/activation; lower = inhibition) at 10 µM; 190,000 compounds, 2.2% hits; AID 1456;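 active = thallium flux slope and its plate-corrected score both differing from the plate sample mean at a set confidence after two filtering rounds, in either direction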;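 note: slope of fluorescence scaled to starting intensity during 10 to 20 s after thallium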
Target sequence (Q9H2X9 whole entry, looked up): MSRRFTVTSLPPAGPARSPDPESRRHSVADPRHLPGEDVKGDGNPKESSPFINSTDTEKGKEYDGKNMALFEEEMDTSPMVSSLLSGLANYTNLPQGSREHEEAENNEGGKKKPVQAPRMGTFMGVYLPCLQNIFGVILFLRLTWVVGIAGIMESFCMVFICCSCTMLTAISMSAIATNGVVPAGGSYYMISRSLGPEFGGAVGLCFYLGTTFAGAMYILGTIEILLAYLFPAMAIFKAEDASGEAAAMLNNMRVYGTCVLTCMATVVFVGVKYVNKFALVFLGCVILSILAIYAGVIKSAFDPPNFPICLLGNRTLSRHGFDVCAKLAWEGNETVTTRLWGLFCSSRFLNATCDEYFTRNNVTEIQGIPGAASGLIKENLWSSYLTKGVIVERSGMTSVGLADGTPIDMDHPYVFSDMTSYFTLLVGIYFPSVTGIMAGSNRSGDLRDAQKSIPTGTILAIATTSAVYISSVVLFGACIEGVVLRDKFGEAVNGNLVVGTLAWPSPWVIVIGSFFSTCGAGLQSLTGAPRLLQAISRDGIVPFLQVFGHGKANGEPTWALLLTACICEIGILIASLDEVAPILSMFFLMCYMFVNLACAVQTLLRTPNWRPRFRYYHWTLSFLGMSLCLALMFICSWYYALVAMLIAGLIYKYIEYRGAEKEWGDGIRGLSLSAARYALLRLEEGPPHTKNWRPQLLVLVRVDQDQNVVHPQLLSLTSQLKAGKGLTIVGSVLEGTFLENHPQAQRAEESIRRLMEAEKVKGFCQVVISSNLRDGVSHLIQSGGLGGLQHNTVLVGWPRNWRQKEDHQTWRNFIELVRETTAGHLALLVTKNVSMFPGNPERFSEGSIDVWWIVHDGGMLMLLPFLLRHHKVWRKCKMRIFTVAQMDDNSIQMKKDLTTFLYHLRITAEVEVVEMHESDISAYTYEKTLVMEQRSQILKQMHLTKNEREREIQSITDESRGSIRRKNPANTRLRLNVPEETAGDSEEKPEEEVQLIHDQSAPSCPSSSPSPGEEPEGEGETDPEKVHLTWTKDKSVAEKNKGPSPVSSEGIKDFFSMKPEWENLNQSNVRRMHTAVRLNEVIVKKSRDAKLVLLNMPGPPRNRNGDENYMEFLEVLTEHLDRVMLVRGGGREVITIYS
Diaph inh CS = diaphorase inhibition or chemical oxidation counter-screen. inhibition, % at 20 µM. 190,000 compounds, 0.69% hits. diaphorase resazurin-to-resorufin fluorescence, NADH, 16 min; bacterial (C. kluyveri) enzyme, not human. AID 1217;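 active = primary screen inhibition at 20 µM above a set limit, cut at about 50% in these data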
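Assay system – diaphorase enzyme from Clostridium kluyveri · Amount – diaphorase 0.14 U/mL (working solution) · Times – reaction incubation of 16 min at room temperature · Controls – No-NADH positive control and DMSO neutral control · Signal – resorufin fluorescence 544/590 nm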
ROMK primary = modulates human ROMK potassium channel activity. Tet-inducible ROMK, thallium flux fluorescence; actives lie on both sides. 130,000 compounds, 2% hits. B-score at 10 µM. AID 1918. P48048;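 active = signal ratio slope over the read window, or its plate-corrected B-score, at least 3 SD from the plate mean, either direction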;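 note: B-score of the F/F0 ratio slope over 7 to 12 s after thallium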
WT yeast gro inh = growth inhibition of WT yeast, mitochondrial fusion screen | mitochondrial fusion phenotypic screen, WT strain | AID 1362 | 190,000 compounds, 2.1% hits | inhibition, % at 10 µM; in the data active = inhibition above about 58%; tested in S. cerevisiae
Each line names hits and unclear results; the compound was inactive in the other large screens.

CCN(CC)c1ccc(/C=C2\CCC(/C=C(\C#N)C(=O)Nc3ccccc3F)=C2N2CCOCC2)cc1	none
CCOc1ccc(/C=N/OCC(=O)NC(c2ccccc2)c2ccccc2)cc1	Lmaj promast 77 (no result: ROMK primary)
COc1ccc(C(=O)N2CCCC(c3nc(-c4ccc(OC)c(OC)c4)no3)C2)c(OC)c1 (stereo not given)	Lmaj promast 86.7 (no result: KCC2 mod)
Cc1ccc(C2CC(=O)N3CN(c4ccc(Br)cc4)CSC3=C2C#N)o1 (stereo not given)	Diaph inh CS 58 (no result: KCC2 mod)
COc1cc(NC(C)C(=O)N2CC(C)OC(C)C2)cc(OC)c1 (stereo not given)	none
CCNc1nc(NC(C)(C)C)nc(N2CCCC2)n1	Lmaj promast 80, WT yeast gro inh 60
CC1CCN(c2ccc(C(=O)Nc3ccc4c(c3)OCO4)cc2[N+](=O)[O-])CC1	Lmaj promast 98
CCC(CC)C(=O)NCCc1ccc(OC)cc1	none
COc1ccc(S(=O)(=O)N2CCCCCC2)cc1N(C)S(=O)(=O)c1ccc(C)cc1	Lmaj promast 50.8 (no result: ROMK primary)
CCN(CC)S(=O)(=O)c1ccc(Cl)c(C(=O)Nc2ccc(Cl)cc2[N+](=O)[O-])c1	Lmaj promast 85.0 (no result: ROMK primary)
CCCCn1c(=O)[nH]c(=O)c2c1nc(-c1ccccc1F)n2Cc1ccccc1	none
CCCNCC1C(Oc2ccc(Cl)cc2Cl)C(=O)N1c1cccc(C)c1C (stereo not given)	Lmaj promast 72
CC1CCN(S(=O)(=O)c2ccc3c(c2)c(=O)c(C(=O)NCc2ccccc2Cl)cn3C)CC1	none
Cc1cc(OCC(=O)NCCCN(C)C)cc(C)c1Br	Lmaj promast 100 (no result: KCC2 mod)
COc1cccc(OCC(O)CN2CCN(CCN3C(=O)c4cccc5cccc(c45)C3=O)CC2)c1 (stereo not given)	Lmaj promast 100.0 (no result: KCC2 mod)
CC(Sc1nnc2ccccn12)C(=O)NCc1ccc2c(c1)OCO2 (stereo not given)	none
COC(=O)N/N=C/c1cc(C)n(-c2cccc3ccccc23)c1C	Lmaj promast 67
CCN(CC)S(=O)(=O)c1ccc(-c2nnc(SCC(=O)N3c4ccccc4CC3C)o2)cc1 (stereo not given)	none (no result: ROMK primary)
Cc1ccc(CNC(=O)CCCCCNc2nc(=S)[nH]c3ccccc23)cc1	none
Cc1ccccc1/C=N/Nc1ccnc2cc(Cl)ccc12	Lmaj promast 98
S=C(NCC1CCCO1)N1CCN(c2nc(-c3ccc(Cl)cc3)cs2)CC1 (stereo not given)	WT yeast gro inh 67
Cc1nn(C(C)C(=O)O)c(=O)c2ccccc12 (stereo not given)	none
COc1ccccc1N(C)S(=O)(=O)c1ccc(C(=O)OCC(=O)NCc2cccs2)cc1	none (no result: Diaph act CS, Lmaj promast, Diaph inh CS, ROMK primary, WT yeast gro inh)
CCc1cc2ccc(C)cc2nc1SCC(=O)N1CCN(C(=O)c2ccco2)CC1	none (no result: KCC2 mod)
CCOC(=O)NC(Nc1nc2ccccc2s1)(C(=O)OCC)C(F)(F)F (stereo not given)	none
N#CCC(=O)Nc1ccc(C(=O)OCC(=O)Nc2cccc(C(F)(F)F)c2)cc1	none
Cc1cc(=O)oc2ccc(OC(=O)CC(C)C)cc12	none
O=C(CCC1N=C2c3ccccc3N=C(SCc3cccc(Cl)c3)N2C1=O)NCc1ccco1 (stereo not given)	WT yeast gro inh 59 (no result: ROMK primary)
O=C1c2ccc(Oc3cccc([N+](=O)[O-])c3)cc2C(=O)N1c1ccccn1	none
CCOC(=O)C1=C(C)NC(=O)CC1c1cc2c(cc1[N+](=O)[O-])OCO2 (stereo not given)	Diaph inh CS 72
CNC(=O)C1CC(=O)N(CCc2ccccc2)C(=Nc2ccc(OC)cc2)S1 (stereo not given)	none
CCN(CC(=O)Nc1ccccc1OC)CC(=O)Nc1sccc1C#N	none
NNc1nc(-c2ccccc2)cc(-c2ccccc2O)n1	Lmaj promast 89 (no result: ROMK primary)
CCCc1cc(=O)oc2cc(OCC(=O)OC)cc(OCC(=O)OC)c12	none (no result: KCC2 mod)
O=C(CCCCn1c(=O)[nH]c2ccccc2c1=O)N1CCN(c2cccc(C(F)(F)F)c2)CC1	Lmaj promast 82
COC(=O)[C@@H]1C[C@]2(OC(=O)c3ccccc3)C=CC(=O)C[C@@H]2N1C(=O)OCc1ccccc1	Lmaj promast 100
CC(C)(C)C1C=C(Sc2ccccc2)C(=O)O1 (stereo not given)	none
CC(C(=O)Nc1cccc(S(=O)(=O)N2CCOCC2)c1)N1CCN(C/C=C/c2ccccc2)CC1 (stereo not given)	none
O=C(CSc1oc(-c2ccco2)nc1S(=O)(=O)c1ccc(Cl)cc1)NCC1CCCO1 (stereo not given)	none
O=c1c2ccccc2cnn1-c1nc2ccccc2[nH]1	WT yeast gro inh 86
O=c1/c(=C\c2cc([N+](=O)[O-])cc([N+](=O)[O-])c2O)sc2nc3ccccc3n12	KCC2 mod -3.3, Diaph inh CS 50
CC(C)(C)c1csc(NC(=O)c2ccc(Cl)s2)n1	none (no result: ROMK primary)
CC(=O)Nc1ccc(SCC(=O)c2cc(C)n(CC(F)(F)F)c2C)cc1	Lmaj promast 61.4
O=C(Nc1nc2ccccc2[nH]1)C1CC1	none
Clc1ccc(SCCn2ccnc2)cc1	none (no result: ROMK primary)
COc1ccc(CCN(C(=S)Nc2ccccc2)C2CC(=O)N(c3ccccc3)C2=O)cc1 (stereo not given)	none (no result: ROMK primary)
Cc1oc(-c2ccc(Cl)cc2)nc1CN1CCCC(C(=O)NCCCN2CCOCC2)C1 (stereo not given)	Lmaj promast 76
N#C/C(=C/c1ccc(CNC(=O)C(=O)Nc2cc(Cl)cc(Cl)c2)o1)C(=O)NCc1cccnc1	none (no result: ROMK primary)
Cc1ccc(N(C)S(=O)(=O)c2cccc(C(=O)Nc3nc4ccccc4[nH]3)c2)cc1	Lmaj promast 90
CCOc1nc(NC(=O)NS(=O)(=O)c2cccc(Cl)c2)nc(-c2ccccc2)n1	none
O=C1/C(=C\c2cccnc2)SC(=S)N1c1ccc(F)cc1	none
O=[N+]([O-])c1ccc(OCC2CC(c3ccccc3)=NO2)cc1 (stereo not given)	none (no result: Diaph act CS, Lmaj promast, Diaph inh CS, WT yeast gro inh)
O=C(Nc1ccc2c(c1)OCO2)C1Cc2ccccc2CN1S(=O)(=O)c1cccs1 (stereo not given)	Lmaj promast 99
C(=C\c1ccccc1)/CSc1nnc(-c2ccncc2)n1Cc1ccco1	KCC2 mod -5
C/C(=N\NC(=O)C1CC1)c1ccc2c(c1)OCCO2	none
c1ccc(-c2oc3ncnc(NCCN4CCOCC4)c3c2-c2ccccc2)cc1	Lmaj promast 98.0 (no result: ROMK primary)
N#CC(c1ccccc1)c1ccc(C(=O)c2ccc(F)cc2)cc1 (stereo not given)	Lmaj promast 60
CC(C)(C)C(=O)Nc1nnc(-c2ccncc2)o1	none (no result: ROMK primary)
Cc1ccc(-c2nn(-c3cc(Cl)ccc3[N+](=O)[O-])c(=O)c3ccccc23)cc1	none (no result: ROMK primary, WT yeast gro inh)
O=[N+]([O-])c1c(NCc2ccccc2)cc(N2CCc3ccccc3C2)c2nonc12	none (no result: ROMK primary)
COc1cc2c(cc1OC)C(c1ccccc1O)N(C1CC(=O)N(c3ccccc3)C1=O)CC2 (stereo not given)	none (no result: ROMK primary)
O=C(NC(=S)Nc1ccc(CN2CCCCC2)cc1)c1cccc(OCc2ccccc2)c1	Lmaj promast 84, WT yeast gro inh 72
CCN(CC)CC(=O)NN=C(c1ccccc1)c1ccccc1	none (no result: KCC2 mod, ROMK primary)
CC1=C(OC(=O)c2ccc(Br)cc2)C(C)(C)C(c2ccccc2)OC1=O (stereo not given)	none (no result: KCC2 mod)
